High-throughput results from PubChem.
A selection: hits, their analogues and other compounds. The true share with any hit is near 3.9%.
TAAR1 antag: human TAAR1 antagonism. Q96RJ0. AID 624466. inhibition, % at 3 µM. CHO RD-HGA16 TAAR1, Fluo-8 calcium fluorescence, antagonist. 360,000 tested, 1.5% active;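 active = inhibition above a per-plate cutoff, the mean inhibition of test compounds on that plate plus 3 SD, cut at about 49% in these data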;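 note: 0% = DMSO plus EC80 beta-PEA response and 100% = DMSO alone without agonist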
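Material: CHO RD-HGA16 cells bearing hTAAR1; compound dosing: one-point dosing, 3 µM nominal final; schedule: dye loading 75 min at 37 °C, then 30 min room temperature; measured by: calcium fluorescence with Fluo-8; control set: vehicle and agonist controls; replication: n of 1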
OX1R antag-1: OX1R (human) antagonism; O43613; 330,000 tested, 1.8% active; OX1R-expressing cells, FRET antagonist read-out; inhibition, % at 6.6 µM; in the data active = inhibition mostly above about 38%, no sharp cut-off; inactive = mostly below about 40%;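 note: 0% = agonist challenge alone and 100% = reference antagonist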
Target sequence (O43613 whole entry, looked up): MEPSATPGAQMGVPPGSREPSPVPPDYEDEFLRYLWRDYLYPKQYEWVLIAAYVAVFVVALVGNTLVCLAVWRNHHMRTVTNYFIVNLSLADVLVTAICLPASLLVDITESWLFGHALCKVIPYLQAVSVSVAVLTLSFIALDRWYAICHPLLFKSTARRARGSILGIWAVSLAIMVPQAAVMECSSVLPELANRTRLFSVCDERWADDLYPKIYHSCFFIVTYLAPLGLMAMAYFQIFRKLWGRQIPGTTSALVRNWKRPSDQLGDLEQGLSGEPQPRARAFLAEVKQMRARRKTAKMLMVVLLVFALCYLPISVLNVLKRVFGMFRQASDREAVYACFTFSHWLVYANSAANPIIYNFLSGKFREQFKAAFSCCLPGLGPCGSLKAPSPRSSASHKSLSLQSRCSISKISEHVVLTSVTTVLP
OX1R antag-2: human HCRTR1 antagonism | O43613 | 330,000 tested, 0.43% active | CHO/OX1R cells, Fluo-8 calcium fluorescence, orexin A | inhibition, % at 5 µM;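 active = inhibition above its plate's threshold, mean inhibition of all tested compounds on the plate plus 3 SD, cut at about 37% in these data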;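 note: 0% = orexin A challenge wells and 100% = SB-334867-A antagonist wells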
CHO parental Ca: signal in parental CHO cells, OX1R antagonist counter-screen; parental CHO-K1, ATP-induced calcium, Fluo-8 fluorescence; inhibition, % at 5.6 µM; 330,000 tested, 0.63% active; AID 463079;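 active = inhibition above that plate's mean sample inhibition plus 3 SD, cut at about 26% in these data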;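 note: 0% = ATP-challenged DMSO wells and 100% = DMSO wells without ATP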
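Material: parental CHO cells / Compound: single nominal dose of 5.6 µM per compound / Signal: Fluo-8 fluorescence / Replicates: singlicate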
TAAR1 ag: agonists of human TAAR1; 360,000 tested, 0.99% active; activation, % at 3 µM; Q96RJ0; CHO RD-HGA16 TAAR1, Fluo-8 calcium fluorescence; vehicle wells 0%, saturating PEA agonist 100%; AID 624467;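 active = activation above the mean activation of all test compounds in the run plus 3 SD, cut at about 38% in these data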
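Signal – calcium-sensitive Fluo-8 signal, excitation 470-495, emission 515-575 nm · System – RD-HGA16 (CHO) cells co-expressing Gα16 and hTAAR1 · Incubation – 17-24 h seeding, 75 min 37 °C dye, 30 min RT · Compound dosing – 3 µM single concentration · Repeats – no replicates (n 1)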
TAAR1 ag conf: confirmation of human TAAR1 agonists. activation, % at 3 µM. CHO RD-HGA16 TAAR1, Fluo-8 calcium fluorescence; scaled: DMSO 0%, maximal phenethylamine 100%. 2,400 tested, 82% active. shares compounds with TAAR1 ag;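 active = activation above a cutoff set at the run's mean compound activation plus 3 SD, cut at about 39% in these data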
Ga16 ag counter: nonselective agonist in parental cells, TAAR1 agonist counter-screen. shares compounds with TAAR1 ag. AID 651787. activation, % at 3 µM. CHO-Ga16 parental, Fluo-8 calcium fluorescence; normalized to maximal ATP response, DMSO zero. 2,400 tested, 50% active;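 active = activation above the run cutoff, the mean activation over all tested wells plus 3 SD, cut at about 12% in these data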;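 note: 0% = DMSO wells and 100% = maximal ATP response on the peak over basal ratio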
TAAR1 desensitize: TAAR1 response desensitization, agonist counter-screen | shares compounds with TAAR1 ag | inhibition, % at 3 µM | CHO RD-HGA16 hTAAR1, Fluo-8 calcium, beta-PEA response inhibition | 2,400 tested, 46% active;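 active = inhibition above the run cutoff, the mean inhibition of all test compounds plus 3 SD, cut at about 49% in these data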;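 note: beta-PEA stimulus applied at its EC80; loss of beta-PEA calcium signal after compound pretreatment read as receptor desensitization; 0% = DMSO with beta-PEA at EC80 and 100% = DMSO alone without agonist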
Ga16 nonsel ant: nonselective Ga16 antagonism, counter-screen. shares compounds with TAAR1 ag. CHO-Ga16 ATP-induced calcium, Fluo-8 fluorescence. inhibition, % at 3 µM. 2,400 tested, 39% active;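 active = inhibition above the plate's mean compound inhibition plus 3 SD, computed per plate, cut at about 22% in these data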;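 note: 0% = EC80 ATP with DMSO and 100% = DMSO wells without ATP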
Active calls of the source: *; nt = no result shown.

SMILES	TAAR1 antag	OX1R antag-1	OX1R antag-2	CHO parental Ca	TAAR1 ag	TAAR1 ag conf	Ga16 ag counter	TAAR1 desensitize	Ga16 nonsel ant
C=CCN(CC=C)S(=O)(=O)c1ccc2nc(NC(=O)C(C)C)sc2c1	8	31	-2	-20	40*	69*	31*	28	11
O=C(O)C1CCCCC1C(=O)NCCc1ccc(Cl)cc1 (stereo unspecified)	17	19	-20	1	70*	54*	0	7	5
O=C(Nc1ccccc1)Nc1ccc(NC(=O)c2ccccc2O)cc1	81*	0	-11	15	70*	101*	13*	97*	30*
O=C1C=CC(=O)N1c1ccc2c(c1)Cc1cc(F)ccc1-2	48	nt	nt	nt	14	nt	nt	nt	nt
COc1ccccc1N1CCN(C2C(=O)Nc3ccccc3-n3nnnc32)CC1 (stereo unspecified)	-10	nt	nt	nt	20	nt	nt	nt	nt
CC(C)(C)NC(=O)C(c1ccccc1F)n1c(=O)c(-c2ccccc2)nc2ccccc21 (stereo unspecified)	-33	nt	nt	nt	1	nt	nt	nt	nt
CCN(CC)C(=O)c1ccc2nc(-c3ccccc3)c(-c3ccccc3)nc2c1	-9	23	-37	-8	10	nt	nt	nt	nt
Cc1cnc(NC(=O)CCCSc2nc3ccccc3s2)s1	61*	15	-19	-1	53*	9	2	2	4
CC1C/C(=C/c2cccn2C)C(=O)/C(=C/c2cccn2C)C1 (stereo unspecified)	76*	0	111*	83*	67*	40*	45*	51*	65*
O=C(NN1CCOCC1)c1ccc([N+](=O)[O-])cc1	-3	nt	nt	nt	2	nt	nt	nt	nt
Cc1ccc(OCC(=O)NNC(=S)NC(=O)C(C)(C)C)c(Br)c1	106*	6	-3	-1	155*	132*	109*	98*	72*
O=C(NCCc1cccs1)c1ccc(CS(=O)Cc2ccc(Cl)cc2)o1 (stereo unspecified)	3	10	-23	-24	56*	62*	2	36	5
CC(C)c1ccc(/C=N/NC(=O)c2nnn(-c3nonc3N)c2CN2CCOCC2)cc1	8	0	-5	-4	61*	90*	54*	16	14
C[C@H](NC(=O)C[C@@H]1C=C[C@@H](NC(=O)CN2CCOCC2)[C@@H](CO)O1)c1ccccc1	-5	nt	nt	nt	5	nt	nt	nt	nt
O=C(Nc1c(F)cc(F)cc1Br)c1cc(-c2ccco2)on1	10	2	-17	11	55*	56*	8	35	8
CCCNC(=O)c1cc(C2CCCCN2S(=O)(=O)Cc2cccc(C(F)(F)F)c2)on1 (stereo unspecified)	-8	nt	nt	nt	0	nt	nt	nt	nt
CCCOC1CCCN(C(=O)c2cc(Cl)c(Cl)cc2C(=O)O)C1 (stereo unspecified)	24	17	-9	-8	65*	82*	4	51*	15
CS(=O)(=O)c1cccc(NC(=O)c2ccc(Cl)c(Cl)c2)c1	26	-6	-4	-15	88*	60*	43*	48	28*
CCOC(=O)c1c(C)cc2c(CO)n[nH]c(=O)c2c1C	-10	nt	nt	nt	1	nt	nt	nt	nt
CC(C)C(N)c1csc(Nc2ccc(C(=O)c3ccccc3)cc2)n1 (stereo unspecified)	-4	nt	nt	nt	48*	62*	14*	20	25*
Cn1cc(CN2CCc3ccccc3C2)c2ccccc21	21	13	-28	-10	67*	85*	1	41	4
CCOc1ccccc1CN1CCNC(=O)C1CC(=O)N(C)CCc1ccccn1 (stereo unspecified)	-20	8	-6	-9	54*	60*	6	18	1
CC1CCCCN1C(=O)C1CCCN(S(=O)(=O)c2cccc3nsnc23)C1 (stereo unspecified)	-13	28	-12	-11	3	nt	nt	nt	nt
COc1ccc(C(CCN2CCCCC2)c2c(OC)cc(OC)c3c(-c4ccccc4)cc(=O)oc23)cc1 (stereo unspecified)	32	25	25	24	68*	66*	42*	53*	48*
O=C(O)C1C2CCC(C2)C1C(=O)NCCc1ccccc1 (stereo unspecified)	nt	2	3	6	nt	nt	2	nt	4
SMILES	TAAR1 antag	OX1R antag-1	OX1R antag-2	CHO parental Ca	TAAR1 ag	TAAR1 ag conf	Ga16 ag counter	TAAR1 desensitize	Ga16 nonsel ant
CCc1ccc(-c2cc(C)no2)cc1S(=O)(=O)NCc1ccc(OC)c(OC)c1	9	23	-22	-12	1	nt	nt	nt	nt
N#Cc1cccc(NC(=O)c2cc(C3CCCCN3S(=O)(=O)c3ccccc3)on2)c1 (stereo unspecified)	22	nt	nt	nt	3	nt	nt	nt	nt
Cc1cc(C)c(C)c(SCC(=O)Nc2oc(C)c3c(C)n[nH]c(=O)c23)c1C	-9	24	-40	-26	2	nt	nt	nt	nt
COc1cc(/C=N/NC(=O)c2nnn(-c3nonc3N)c2C)ccc1OCc1ccc(Cl)cc1	3	nt	nt	nt	0	nt	nt	nt	nt
Oc1ccc(Cl)cc1C=NCCc1ccccc1	nt	9	-12	-6	nt	nt	-1	nt	10
Cc1cc(/C=N/Nc2ncnc(N)c2[N+](=O)[O-])c(C)n1-c1ccccc1	11	51*	-23	-26	73*	120*	49*	83*	16
Cc1cc(Cl)nc(Cl)c1C(=O)NCCc1ccccc1	nt	-6	-7	-6	nt	nt	2	nt	8
CC(C)c1ccc(NC(=O)Nc2nc(C(N)C3CCCCC3)cs2)cc1 (stereo unspecified)	6	nt	nt	nt	55*	42*	29*	33	46*
CCOC(=O)c1c(NC(=O)COC(=O)C2CC2C)sc(C)c1C (stereo unspecified)	-3	4	-23	-34	3	nt	nt	nt	nt
Cc1ccc(NC(=O)C2(C)CCN2CCc2ccccc2)cc1 (stereo unspecified)	10	nt	nt	nt	1	nt	nt	nt	nt
CC(=O)N1CCCC(C)(C(=O)Nc2cccc(OC(C)C)c2)C1 (stereo unspecified)	-5	nt	nt	nt	2	nt	nt	nt	nt
O=C(COC(=O)/C=C/c1ccccc1Cl)NC1CCCCCC1	53*	5	-11	-9	49*	24	5	33	11
O=C(O)CCc1ccc(-c2cccs2)n1CCc1ccccc1	32	14	-18	-11	62*	83*	0	73*	5
NC(Cc1ccc(Cl)cc1)c1csc(Nc2ccc(C(=O)c3ccccc3)cc2)n1 (stereo unspecified)	44	nt	nt	nt	33	nt	nt	nt	nt
NC(CCc1ccccc1)c1csc(Nc2ccc(C(F)(F)F)cn2)n1 (stereo unspecified)	21	nt	nt	nt	56*	40*	25*	40	36*
CSCc1c(C(=O)Nc2ccccc2N2CCOCC2)oc2ccccc12	-9	3	3	-15	16	nt	nt	nt	nt
